Measured values taken from ChEMBL document CHEMBL2429794, “Tuning the antibacterial activity of amphiphilic neamine derivatives and comparison to paromamine homologues” (J Med Chem, 2013).
Converted amounts (≈) assume the structure as drawn.

Legend:
Pseudomonas aeruginosa [1] = assay: Antibacterial activity against Pseudomonas aeruginosa PA22 (PT629) expressing MexXY after 24 hrs by geometric microdilution method; assay type: functional
Klebsiella pneumoniae = assay: Antibacterial activity against Klebsiella pneumoniae ATCC 700603 after 24 hrs by geometric microdilution method; assay type: functional
Escherichia coli [2] = assay: Antibacterial activity against Escherichia coli PAZ505H8101 expressing AAC6'-1B after 24 hrs by geometric microdilution method; assay type: functional
Acinetobacter lwoffii [3] = assay: Antibacterial activity against Acinetobacter lwoffii AI.88-483 expressing APH3'-6A after 24 hrs by geometric microdilution method; assay type: functional
Escherichia coli [4] = assay: microbe, parasite or virus in culture; details: ATCC 25922, 24 h
Pseudomonas aeruginosa [5] = assay: Antibacterial activity against Pseudomonas aeruginosa F03 expressing AAC6'-2A after 24 hrs by geometric microdilution method; assay type: functional
Pseudomonas aeruginosa [6] = assay: Antibacterial activity against Pseudomonas aeruginosa ATCC 27853 after 24 hrs by geometric microdilution method; assay type: functional
Escherichia coli [7] = assay: Antibacterial activity against Escherichia coli L58058.1 expressing ANT2''-1A after 24 hrs by geometric microdilution method; assay type: functional
Acinetobacter lwoffii [8] = assay: Antibacterial activity against Acinetobacter lwoffii ATCC 17925 after 24 hrs by geometric microdilution method; assay type: functional; details: ATCC 17925, 24 h
Staphylococcus aureus [9] = assay: Antibacterial activity against 14- and 15-membered macrolide-resistant Staphylococcus aureus expressing MsrA efflux pump after 24 hrs by geometric microdilution method; assay type: functional
Summary of the method: (§1)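 Broth cultures were incubated in plates at 37 °C, and growth was read as absorbance at 650 nm after 1, 4, 7 and 24 h. Ampicillin (16 mg/L) was the positive control and DMSO the negative control. Each MIC (μg/mL) is the average of at least three determinations.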

Staphylococcus aureus [10] = assay: Antibacterial activity against Staphylococcus aureus expressing aminoglycoside-6'-N-acetyltransferase/2''-O-phosphoryltransferase after 24 hrs by geometric microdilution method; assay type: functional; summary of the method: as §1
Staphylococcus aureus [11] = assay: Antibacterial activity against vancomycin-resistant Staphylococcus aureus VRS2 after 24 hrs by geometric microdilution method; assay type: functional; summary of the method: as §1
Staphylococcus aureus [12] = assay: Antibacterial activity against Staphylococcus aureus expressing aminoglycoside-3'-O-phosphoryltransferase after 24 hrs by geometric microdilution method; assay type: functional; summary of the method: as §1
Staphylococcus aureus [13] = assay: Antibacterial activity against Staphylococcus aureus expressing aminoglycoside-[…] after 24 hrs by geometric microdilution method; assay type: functional; summary of the method: as §1
Staphylococcus aureus [14] = assay: microbe, parasite or virus in culture; details: ATCC 25923, 24 h
Staphylococcus aureus [15] = assay: Antibacterial activity against healthcare-acquired methicillin-resistant Staphylococcus aureus ATCC 33592 after 24 hrs by geometric microdilution method; assay type: functional; summary of the method: as §1
Staphylococcus aureus [16] = assay: Antibacterial activity against fluoroquinolone-resistant Staphylococcus aureus 1199B expressing NorA efflux pump after 24 hrs by geometric microdilution method; assay type: functional; summary of the method: as §1

Compound | MIC (Pseudomonas aeruginosa [1]) | MIC (Klebsiella pneumoniae; ATCC 700603, 24 h) | MIC (Escherichia coli [2]; PAZ505H8101, 24 h) | MIC (Acinetobacter lwoffii [3]; AI.88-483, 24 h) | MIC (Escherichia coli [4]) | MIC (Pseudomonas aeruginosa [5]; F03, 24 h) | MIC (Pseudomonas aeruginosa [6]; ATCC 27853, 24 h) | MIC (Escherichia coli [7]; L58058.1, 24 h) | MIC (Acinetobacter lwoffii [8]) | MIC (Staphylococcus aureus [9]) | MIC (Staphylococcus aureus [10]) | MIC (Staphylococcus aureus [11]; VRS2, 24 h) | MIC (Staphylococcus aureus [12]) | MIC (Staphylococcus aureus [13]) | MIC (Staphylococcus aureus [14]) | MIC (Staphylococcus aureus [15]; ATCC 33592, 24 h) | MIC (Staphylococcus aureus [16]) | other results
NC[C@H]1O[C@H](O[C@H]2[C@H](O)[C@@H](O[C@H]3O[C@H](CO)[C@@H](O)[C@H](N)[C@H]3O)[C@H](N)C[C@@H]2N)[C@H](N)C[C@@H]1O [TOBRAMYCIN] | 1 µg/mL (≈ 2.14 µM) | 4 µg/mL (≈ 8.56 µM) | 32 µg/mL (≈ 68.4 µM) | 1 µg/mL (≈ 2.14 µM) | 0.5 µg/mL (≈ 1.07 µM) | 128 µg/mL (≈ 274 µM) | 0.5 µg/mL (≈ 1.07 µM) | 64 µg/mL (≈ 137 µM) | 0.5 µg/mL (≈ 1.07 µM) |  |  |  |  |  |  |  |  | 
N[C@H]1[C@@H](O[C@H]2[C@H](O)[C@@H](OCc3ccc4ccccc4c3)[C@H](N)C[C@@H]2N)O[C@H](CO)[C@@H](O)[C@@H]1OCc1ccc2ccccc2c1 | 128 µg/mL (≈ 212 µM) | > 128 µg/mL | 64 µg/mL (≈ 106 µM) | > 128 µg/mL | 128 µg/mL (≈ 212 µM) | 64 µg/mL (≈ 106 µM) | 128 µg/mL (≈ 212 µM) | 64 µg/mL (≈ 106 µM) | 64 µg/mL (≈ 106 µM) | 32 µg/mL (≈ 53 µM) | 32 µg/mL (≈ 53 µM) | 16 µg/mL (≈ 26.5 µM) | 16 µg/mL (≈ 26.5 µM) | 16 µg/mL (≈ 26.5 µM) | 8 µg/mL (≈ 13.3 µM) | 16 µg/mL (≈ 26.5 µM) | 32 µg/mL (≈ 53 µM) | 
NC[C@H]1O[C@H](O[C@H]2[C@H](O)[C@@H](OCc3cccc4ccccc34)[C@H](N)C[C@@H]2N)[C@H](N)[C@@H](OCc2cccc3ccccc23)[C@@H]1OCc1cccc2ccccc12 | 8 µg/mL (≈ 10.8 µM) | 128 µg/mL (≈ 172 µM) | 2 µg/mL (≈ 2.69 µM) | 128 µg/mL (≈ 172 µM) | 8 µg/mL (≈ 10.8 µM) | 8 µg/mL (≈ 10.8 µM) | 8 µg/mL (≈ 10.8 µM) | 16 µg/mL (≈ 21.5 µM) | 2 µg/mL (≈ 2.69 µM) | 2 µg/mL (≈ 2.69 µM) | 4 µg/mL (≈ 5.38 µM) | 16 µg/mL (≈ 21.5 µM) | 2 µg/mL (≈ 2.69 µM) | 4 µg/mL (≈ 5.38 µM) | 1 µg/mL (≈ 1.35 µM) | 4 µg/mL (≈ 5.38 µM) | 4 µg/mL (≈ 5.38 µM) | 
NC[C@H]1O[C@H](O[C@H]2[C@H](O)[C@@H](OCc3cccc4ccccc34)[C@H](N)C[C@@H]2N)[C@H](N)[C@@H](OCc2cccc3ccccc23)[C@@H]1O | > 128 µg/mL | > 128 µg/mL | 16 µg/mL (≈ 26.5 µM) | > 128 µg/mL | 32 µg/mL (≈ 53.1 µM) | 64 µg/mL (≈ 106 µM) | 32 µg/mL (≈ 53.1 µM) | 32 µg/mL (≈ 53.1 µM) | 16 µg/mL (≈ 26.5 µM) | 16 µg/mL (≈ 26.5 µM) | 32 µg/mL (≈ 53.1 µM) | 8 µg/mL (≈ 13.3 µM) | 8 µg/mL (≈ 13.3 µM) | 16 µg/mL (≈ 26.5 µM) | 8 µg/mL (≈ 13.3 µM) | 8 µg/mL (≈ 13.3 µM) | 16 µg/mL (≈ 26.5 µM) | 
NCC[C@H](O)C(=O)N[C@@H]1C[C@H](N)[C@@H](O[C@H]2O[C@H](CN)[C@@H](O)[C@H](O)[C@H]2O)[C@H](O)[C@H]1O[C@H]1O[C@H](CO)[C@@H](O)[C@H](N)[C@H]1O [AMIKACIN] | 8 µg/mL (≈ 13.7 µM) | 0.5 µg/mL (≈ 0.854 µM) | 64 µg/mL (≈ 109 µM) | > 128 µg/mL | 4 µg/mL (≈ 6.83 µM) | 4 µg/mL (≈ 6.83 µM) | 2 µg/mL (≈ 3.42 µM) | 2 µg/mL (≈ 3.42 µM) | 0.5 µg/mL (≈ 0.854 µM) |  |  |  |  |  |  |  |  | 
N[C@H]1[C@@H](O[C@H]2[C@H](O)[C@@H](OCc3cccc4ccccc34)[C@H](N)C[C@@H]2N)O[C@H](CO)[C@@H](O)[C@@H]1OCc1cccc2ccccc12 | > 128 µg/mL | 128 µg/mL (≈ 212 µM) | 64 µg/mL (≈ 106 µM) | > 128 µg/mL | 128 µg/mL (≈ 212 µM) | 128 µg/mL (≈ 212 µM) | 64 µg/mL (≈ 106 µM) | 128 µg/mL (≈ 212 µM) | 128 µg/mL (≈ 212 µM) | 64 µg/mL (≈ 106 µM) | 64 µg/mL (≈ 106 µM) |  | 32 µg/mL (≈ 53 µM) | 32 µg/mL (≈ 53 µM) | 32 µg/mL (≈ 53 µM) | 32 µg/mL (≈ 53 µM) | 64 µg/mL (≈ 106 µM) | 
NC[C@H]1O[C@H](O[C@H]2[C@H](O)[C@@H](OCCCCc3ccc4ccccc4c3)[C@H](N)C[C@@H]2N)[C@H](N)[C@@H](OCCCCc2ccc3ccccc3c2)[C@@H]1OCCCCc1ccc2ccccc2c1 | 128 µg/mL (≈ 147 µM) |  | 128 µg/mL (≈ 147 µM) |  | 128 µg/mL (≈ 147 µM) | 128 µg/mL (≈ 147 µM) | 128 µg/mL (≈ 147 µM) | > 128 µg/mL |  | 128 µg/mL (≈ 147 µM) | 128 µg/mL (≈ 147 µM) | > 128 µg/mL | 128 µg/mL (≈ 147 µM) | 128 µg/mL (≈ 147 µM) | > 128 µg/mL | > 128 µg/mL | > 128 µg/mL | 
GENTAMICIN | 4 µg/mL |  |  |  |  |  |  |  |  |  |  |  |  |  |  |  |  | MIC (Klebsiella pneumoniae): 8 µg/mL; MIC (Escherichia coli [2]): 1 µg/mL; MIC (Acinetobacter lwoffii [3]): 4 µg/mL; MIC (Staphylococcus aureus [11]): 32 µg/mL; MIC (Pseudomonas aeruginosa [5]): > 128 µg/mL; MIC (Pseudomonas aeruginosa [6]): 1 µg/mL; MIC (Escherichia coli [7]): 64 µg/mL; MIC (Staphylococcus aureus [15]): 1 µg/mL
NC[C@H]1O[C@H](O[C@H]2[C@H](O)[C@@H](OCc3ccccc3)[C@H](N)C[C@@H]2N)[C@H](N)[C@@H](OCc2ccccc2)[C@@H]1OCc1ccccc1 | > 128 µg/mL | > 128 µg/mL | > 128 µg/mL | > 128 µg/mL | > 128 µg/mL | > 128 µg/mL | > 128 µg/mL | > 128 µg/mL | > 128 µg/mL |  | > 128 µg/mL | 64 µg/mL (≈ 108 µM) | > 128 µg/mL | > 128 µg/mL | > 128 µg/mL | > 128 µg/mL | > 128 µg/mL | 
